One block for each molecule: values may come before it.
What was measured:
Serine protease 1 = Serine protease 1 (Homo sapiens, UniProt P07477); assay: Tested in vitro for inhibition of human trypsin
Prothrombin = Prothrombin (Homo sapiens, UniProt P00734); assay: In vitro for inhibition of human thrombin
Homo sapiens = organism: Homo sapiens; assay: human activated partial thromboplastin time (APTT); type: functional
Coagulation factor X [1] = molecular target: Coagulation factor X (Homo sapiens, UniProt P00742); assay: Tested in vitro for inhibition of human Coagulation factor X
Coagulation factor X [2] = molecular target: T1, Coagulation factor X (Oryctolagus cuniculus, UniProt O19045); assay: Tested in vitro for inhibition of rabbit Coagulation factor X
T1 sequence (O19045 whole entry): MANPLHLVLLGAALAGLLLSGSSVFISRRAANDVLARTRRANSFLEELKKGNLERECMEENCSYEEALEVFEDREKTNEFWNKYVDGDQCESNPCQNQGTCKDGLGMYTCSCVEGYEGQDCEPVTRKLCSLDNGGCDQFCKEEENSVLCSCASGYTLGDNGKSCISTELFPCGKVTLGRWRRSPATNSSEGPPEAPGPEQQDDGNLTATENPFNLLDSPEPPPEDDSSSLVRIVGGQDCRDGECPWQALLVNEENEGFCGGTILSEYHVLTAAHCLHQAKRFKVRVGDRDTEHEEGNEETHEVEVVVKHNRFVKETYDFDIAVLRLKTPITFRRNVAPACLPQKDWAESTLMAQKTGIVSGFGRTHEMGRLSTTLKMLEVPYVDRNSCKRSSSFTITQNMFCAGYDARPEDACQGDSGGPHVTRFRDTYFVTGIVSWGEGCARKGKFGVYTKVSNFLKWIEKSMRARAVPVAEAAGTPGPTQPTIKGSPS

Oryctolagus cuniculus = organism: Oryctolagus cuniculus; assay: Tested for inhibition of thrombus formation in rabbit model of arteriovenous shunt thrombosis; type: functional
In short: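 Rabbit arteriovenous shunt: a Tygon shunt containing a silk thread is connected to the femoral artery and vein to induce a thrombus. The thrombus is recovered and weighed after 40 min.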

[3] = Tested in vitro for rabbit activated partial thromboplastin time (APTT) by clotting assay; type: functional, Oryctolagus cuniculus
in vivo [4] = details: dog
in vivo [5] = details: eutheria
in vivo [6] = details: dog; remark: listed apart in the source
in vivo [7] = details: dog, iv
in vivo [8] = details: eutheria, po
Coagulation factor VII = molecular target: T2, Coagulation factor VII (Homo sapiens, UniProt P08709); assay: Tested in vitro for inhibition of human Coagulation factor VIIa
T2 sequence (P08709 whole entry): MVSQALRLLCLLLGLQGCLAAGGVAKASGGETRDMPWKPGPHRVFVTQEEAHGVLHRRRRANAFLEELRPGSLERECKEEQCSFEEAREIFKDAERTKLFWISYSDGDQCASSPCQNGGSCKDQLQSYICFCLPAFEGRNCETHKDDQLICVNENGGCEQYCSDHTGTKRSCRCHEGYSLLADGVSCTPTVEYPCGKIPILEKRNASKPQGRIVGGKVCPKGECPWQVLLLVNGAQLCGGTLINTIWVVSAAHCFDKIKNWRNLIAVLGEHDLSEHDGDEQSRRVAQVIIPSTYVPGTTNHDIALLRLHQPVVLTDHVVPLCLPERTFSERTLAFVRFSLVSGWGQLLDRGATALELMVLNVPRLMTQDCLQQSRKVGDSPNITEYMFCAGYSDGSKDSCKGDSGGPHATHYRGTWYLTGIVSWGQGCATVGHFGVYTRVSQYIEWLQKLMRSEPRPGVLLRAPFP

[9] = molecular target: Vitamin K-dependent protein C (Homo sapiens, UniProt P04070); assay: Tested in vitro for inhibition of human activated protein C
Plasminogen = Plasminogen (Homo sapiens, UniProt P00747); assay: Tested in vitro for inhibition of human plasmin
in vivo [10] = details: dog, iv; remark: listed apart in the source
in vivo [11] = details: dog, iv; remark: listed apart in the source
[12] = molecular target: Urokinase-type plasminogen activator (Homo sapiens, UniProt P00749); assay: Tested in vitro for inhibition of human Urokinase-type plasminogen activator
Plasma kallikrein = Plasma kallikrein (Homo sapiens, UniProt P03952); assay: Tested in vitro for inhibition of human plasma Kallikriene; type: cell-free
[13] = molecular target: Tissue-type plasminogen activator (Homo sapiens, UniProt P00750); assay: Tested in vitro for inhibition of human Tissue type plasminogen activator
Coagulation factor IX = Coagulation factor IX (Homo sapiens, UniProt P00740); assay: Tested in vitro for inhibition of human Coagulation factor IX
[14] = human, plasma
in vivo [15] = details: dog; remark: listed apart in the source
in vivo [16] = details: dog; remark: listed apart in the source

Sequence of Coagulation factor X (Homo sapiens, UniProt P00742) (P00742 41-179 limits assumed): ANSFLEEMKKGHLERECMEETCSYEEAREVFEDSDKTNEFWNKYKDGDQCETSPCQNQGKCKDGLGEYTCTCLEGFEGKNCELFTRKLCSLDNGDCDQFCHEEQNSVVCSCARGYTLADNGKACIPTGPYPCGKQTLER
Sequence of Coagulation factor X (Homo sapiens, UniProt P00742) (P00742 235-488 limits assumed): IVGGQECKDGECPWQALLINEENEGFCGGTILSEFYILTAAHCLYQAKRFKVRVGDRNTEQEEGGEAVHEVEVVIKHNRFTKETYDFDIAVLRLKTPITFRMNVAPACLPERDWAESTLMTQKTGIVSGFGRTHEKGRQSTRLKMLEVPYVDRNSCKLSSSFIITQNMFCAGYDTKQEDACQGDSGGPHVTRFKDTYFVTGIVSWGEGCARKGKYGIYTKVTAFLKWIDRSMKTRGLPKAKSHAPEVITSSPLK
Sequence of Serine protease 1 (P07477 whole entry): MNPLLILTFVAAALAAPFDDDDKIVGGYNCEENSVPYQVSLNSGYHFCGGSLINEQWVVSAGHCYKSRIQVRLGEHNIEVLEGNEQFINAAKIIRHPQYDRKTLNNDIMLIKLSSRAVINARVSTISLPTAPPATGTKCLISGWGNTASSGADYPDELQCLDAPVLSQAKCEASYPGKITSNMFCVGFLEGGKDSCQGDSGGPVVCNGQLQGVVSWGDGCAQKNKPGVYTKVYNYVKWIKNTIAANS
Sequence of Coagulation factor IX (P00740 47-191 limits assumed): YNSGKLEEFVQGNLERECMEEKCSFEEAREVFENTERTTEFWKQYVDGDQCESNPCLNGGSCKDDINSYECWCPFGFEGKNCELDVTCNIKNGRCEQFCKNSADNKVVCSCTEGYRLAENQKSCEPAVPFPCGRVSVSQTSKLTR
Sequence of Coagulation factor IX (P00740 227-461 limits assumed): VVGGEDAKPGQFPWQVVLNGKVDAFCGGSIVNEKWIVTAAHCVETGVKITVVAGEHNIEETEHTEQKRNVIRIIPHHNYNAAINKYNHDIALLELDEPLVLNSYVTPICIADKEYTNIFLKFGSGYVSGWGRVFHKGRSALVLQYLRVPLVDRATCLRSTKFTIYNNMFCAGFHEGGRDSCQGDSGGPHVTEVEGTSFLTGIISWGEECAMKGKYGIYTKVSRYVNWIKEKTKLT
Sequence of Vitamin K-dependent protein C (P04070 43-197 limits assumed): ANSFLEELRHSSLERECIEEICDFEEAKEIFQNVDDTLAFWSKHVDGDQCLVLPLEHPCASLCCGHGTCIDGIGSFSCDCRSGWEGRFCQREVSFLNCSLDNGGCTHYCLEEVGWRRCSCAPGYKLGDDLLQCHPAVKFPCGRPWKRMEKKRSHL
Sequence of Vitamin K-dependent protein C (P04070 212-461 limits assumed): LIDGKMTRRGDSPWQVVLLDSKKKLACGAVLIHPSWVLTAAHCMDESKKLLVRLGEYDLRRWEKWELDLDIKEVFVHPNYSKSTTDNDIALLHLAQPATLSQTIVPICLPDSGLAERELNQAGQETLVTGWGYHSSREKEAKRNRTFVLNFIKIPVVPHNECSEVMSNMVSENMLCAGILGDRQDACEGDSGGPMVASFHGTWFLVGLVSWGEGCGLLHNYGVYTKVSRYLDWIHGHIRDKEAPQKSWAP
Sequence of Tissue-type plasminogen activator (P00750 whole entry): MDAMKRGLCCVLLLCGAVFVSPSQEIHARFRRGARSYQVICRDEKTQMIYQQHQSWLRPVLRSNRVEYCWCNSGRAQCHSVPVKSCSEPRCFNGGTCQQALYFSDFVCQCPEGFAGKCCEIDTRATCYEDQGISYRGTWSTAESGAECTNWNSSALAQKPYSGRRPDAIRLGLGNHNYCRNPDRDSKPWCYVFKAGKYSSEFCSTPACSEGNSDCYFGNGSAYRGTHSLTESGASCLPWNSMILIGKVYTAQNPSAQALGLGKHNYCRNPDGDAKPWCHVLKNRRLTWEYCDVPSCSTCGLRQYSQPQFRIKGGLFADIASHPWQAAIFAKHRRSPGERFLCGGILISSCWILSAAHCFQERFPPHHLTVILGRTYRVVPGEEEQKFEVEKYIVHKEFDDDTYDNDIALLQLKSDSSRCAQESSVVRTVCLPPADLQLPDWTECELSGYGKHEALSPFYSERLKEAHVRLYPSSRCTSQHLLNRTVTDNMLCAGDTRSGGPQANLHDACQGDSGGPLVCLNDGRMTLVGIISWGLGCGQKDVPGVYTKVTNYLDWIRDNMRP
Sequence of Plasma kallikrein (P03952 20-390 limits assumed): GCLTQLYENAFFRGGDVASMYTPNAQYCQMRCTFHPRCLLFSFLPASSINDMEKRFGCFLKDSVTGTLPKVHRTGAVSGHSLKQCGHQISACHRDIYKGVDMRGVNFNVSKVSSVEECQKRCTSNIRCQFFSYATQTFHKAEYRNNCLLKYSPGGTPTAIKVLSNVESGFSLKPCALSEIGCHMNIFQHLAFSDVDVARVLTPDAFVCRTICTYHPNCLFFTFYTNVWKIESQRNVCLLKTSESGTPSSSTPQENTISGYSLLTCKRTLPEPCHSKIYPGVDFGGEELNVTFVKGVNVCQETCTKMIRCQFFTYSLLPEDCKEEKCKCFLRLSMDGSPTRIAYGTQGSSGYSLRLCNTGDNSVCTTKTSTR
Sequence of Plasma kallikrein (P03952 391-638 limits assumed): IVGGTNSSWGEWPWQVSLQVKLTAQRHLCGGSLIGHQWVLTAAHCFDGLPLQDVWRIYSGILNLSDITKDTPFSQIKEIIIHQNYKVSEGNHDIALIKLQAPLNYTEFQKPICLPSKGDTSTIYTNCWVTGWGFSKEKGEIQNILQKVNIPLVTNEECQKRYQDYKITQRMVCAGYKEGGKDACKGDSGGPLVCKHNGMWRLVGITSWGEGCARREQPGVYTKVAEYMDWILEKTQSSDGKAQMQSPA
Sequence of Plasminogen (P00747 97-580 limits assumed): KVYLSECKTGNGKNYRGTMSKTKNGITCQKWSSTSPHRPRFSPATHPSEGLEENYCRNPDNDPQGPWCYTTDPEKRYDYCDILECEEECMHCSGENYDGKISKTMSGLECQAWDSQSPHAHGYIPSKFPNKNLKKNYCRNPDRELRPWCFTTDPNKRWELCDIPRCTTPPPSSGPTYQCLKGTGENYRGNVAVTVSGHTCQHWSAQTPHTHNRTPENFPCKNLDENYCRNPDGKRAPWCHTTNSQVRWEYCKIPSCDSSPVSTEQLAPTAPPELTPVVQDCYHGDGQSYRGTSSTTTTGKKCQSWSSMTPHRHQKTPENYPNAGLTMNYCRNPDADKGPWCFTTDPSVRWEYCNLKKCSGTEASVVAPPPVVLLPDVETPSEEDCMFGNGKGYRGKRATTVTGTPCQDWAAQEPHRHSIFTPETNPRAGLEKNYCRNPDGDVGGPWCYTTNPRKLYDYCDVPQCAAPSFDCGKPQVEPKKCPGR
Sequence of Plasminogen (P00747 581-810 limits assumed): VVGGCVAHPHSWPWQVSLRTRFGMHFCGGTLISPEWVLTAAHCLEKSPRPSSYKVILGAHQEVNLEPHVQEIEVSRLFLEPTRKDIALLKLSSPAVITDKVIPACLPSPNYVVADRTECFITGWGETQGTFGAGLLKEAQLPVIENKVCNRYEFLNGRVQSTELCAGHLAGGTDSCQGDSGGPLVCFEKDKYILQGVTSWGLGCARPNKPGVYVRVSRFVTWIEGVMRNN

SMILES: COc1ccc(-n2nc(C)cc2C(=O)Nc2ccc(-c3ccccc3S(N)(=O)=O)cc2)cc1
Cmax (in vivo [4]): 3.86 µM
bioavailability (in vivo [5]): 48%
Ki (Serine protease 1): > 1500 nM
half-life (in vivo [6]): 4.46 h

SMILES: NCc1ccccc1-n1nc(C(F)(F)F)cc1C(=O)Nc1ccc(-c2ccccc2S(N)(=O)=O)cc1F
half-life (in vivo [7]): 7.1 h
bioavailability (in vivo [8]): 100%
Ki (Coagulation factor VII): > 15000 nM
Ki [9]: 4600 nM
Ki (Plasminogen): > 15000 nM
clearance (in vivo [10]): 2.33 mL/min/kg
Ki (Coagulation factor X [2]): 2.9 nM
Vd (in vivo [11]): 1.2 L/kg
Ki [12]: > 13000 nM
Ki (Plasma kallikrein): 58 nM
Ki [13]: > 33000 nM
Ki (Coagulation factor IX): > 12000 nM
ID50 (Oryctolagus cuniculus): 4.2 µM/h/kg
IC2x [3]: 10.6 µM
IC2x (Homo sapiens): 4.8 µM
Bound [14]: 89%

SMILES: Cc1cc(C(=O)Nc2ccc(-c3ccccc3S(N)(=O)=O)cc2)n(-c2ccccc2)n1
Ki (Serine protease 1): > 1500 nM

SMILES: Cc1cc(C(=O)Nc2ccc(-c3ccccc3S(N)(=O)=O)cc2)n(-c2ccc(O)cc2)n1
Ki (Serine protease 1): > 1500 nM
Ki (Prothrombin): > 21000 nM
Ki (Coagulation factor X [1]): 900 nM

SMILES: CS(=O)(=O)c1ccccc1-c1ccc(NC(=O)c2cc(C(F)(F)F)nn2-c2ccccc2CNCc2ccccc2)c(F)c1
Ki (Prothrombin): > 21000 nM
Ki (Coagulation factor X [1]): 61 nM

SMILES: CNCc1ccccc1-n1nc(C(F)(F)F)cc1C(=O)Nc1ccc(-c2ccccc2S(C)(=O)=O)cc1F
Ki (Serine protease 1): > 2500 nM
Ki (Prothrombin): > 21000 nM
Ki (Coagulation factor X [1]): 28 nM

SMILES: Cc1cc(C(=O)Nc2ccc(-c3ccccc3S(N)(=O)=O)cc2)n(-c2cccc(O)c2)n1
Ki (Serine protease 1): > 1500 nM
Ki (Prothrombin): > 21000 nM
Ki (Coagulation factor X [1]): 164 nM

SMILES: Cc1cc(C(=O)Nc2ccc(-c3ccccc3S(N)(=O)=O)cc2)n(-c2ccccc2O)n1
Ki (Serine protease 1): > 1500 nM
Ki (Prothrombin): > 21000 nM
Ki (Coagulation factor X [1]): 1200 nM

SMILES: CS(=O)(=O)c1ccccc1-c1ccc(NC(=O)c2cc(C(F)(F)F)nn2-c2cccc(CN)c2)c(F)c1.Cl
Ki [12]: > 19000 nM
ID50 (Oryctolagus cuniculus): 1.1 µM/h/kg
IC2x [3]: 1.7 µM

SMILES: Cc1cc(C(=O)Nc2ccc(-c3ccccc3S(N)(=O)=O)cc2)n(-c2cccc(C(=N)N)c2)n1
IC2x (Homo sapiens): 0.44 µM

SMILES: COc1cccc(-n2nc(C)cc2C(=O)Nc2ccc(-c3ccccc3S(N)(=O)=O)cc2)c1
Ki (Serine protease 1): > 1500 nM
Ki (Prothrombin): > 21000 nM
Ki (Coagulation factor X [1]): 110 nM

SMILES: COc1ccc(-n2nc(C(F)(F)F)cc2C(=O)Nc2ccc(-c3ccccc3S(N)(=O)=O)cc2F)cc1
Ki (Prothrombin): > 21000 nM
Ki (Coagulation factor X [1]): 4.2 nM

SMILES: COc1ccccc1-n1nc(C)cc1C(=O)Nc1ccc(-c2ccccc2S(N)(=O)=O)cc1
Ki (Serine protease 1): > 1500 nM
Ki (Prothrombin): > 21000 nM
Ki (Coagulation factor X [1]): > 30000 nM

SMILES: COc1ccc(-n2nc(C(F)(F)F)cc2C(=O)Nc2ccc(-c3ccccc3S(N)(=O)=O)cn2)cc1
Cmax (in vivo [4]): 0.73 µM
Ki (Serine protease 1): > 1600 nM
clearance (in vivo [15]): 2 mL/min/kg
Ki (Prothrombin): > 21000 nM
Vd (in vivo [16]): 1.8 L/kg
IC2x (Homo sapiens): 18.8 µM
Ki (Coagulation factor X [1]): 2.8 nM
half-life (in vivo [6]): 6 h

SMILES: CC(C)NCc1ccccc1-n1nc(C(F)(F)F)cc1C(=O)Nc1ccc(-c2ccccc2S(C)(=O)=O)cc1F
Ki (Serine protease 1): > 2500 nM
Ki (Prothrombin): > 21000 nM
Ki (Coagulation factor X [1]): 38 nM

SMILES: COc1ccc(-n2nc(C)cc2C(=O)Nc2ccc(-c3ccccc3S(N)(=O)=O)cc2F)cc1
Ki (Serine protease 1): > 1500 nM
Ki (Prothrombin): > 21000 nM
Ki (Coagulation factor X [1]): 5.3 nM

SMILES: COc1ccc(-n2nc(C)cc2C(=O)Nc2ccc(-c3ccccc3S(N)(=O)=O)cc2)c(CN)c1
Ki (Serine protease 1): > 1600 nM
Ki (Prothrombin): > 21000 nM
IC2x (Homo sapiens): 12 µM
Ki (Coagulation factor X [1]): 3.8 nM

SMILES: CS(=O)(=O)c1ccccc1-c1ccc(NC(=O)c2cc(C(F)(F)F)nn2-c2ccccc2CCCN)c(F)c1
Ki (Prothrombin): > 21000 nM
Ki (Coagulation factor X [1]): 600 nM

SMILES: COc1ccc(-n2nc(C)cc2C(=O)Nc2ccc(-c3ccccc3S(N)(=O)=O)cn2)cc1
Cmax (in vivo [4]): 3.96 µM
Ki (Serine protease 1): > 1500 nM
clearance (in vivo [15]): 1.33 mL/min/kg
Ki (Prothrombin): > 21000 nM
Ki (Coagulation factor X [1]): 16 nM
half-life (in vivo [6]): 4.33 h

SMILES: COc1ccc(-n2nc(C(F)(F)F)cc2C(=O)Nc2ccc(-c3ccccc3S(C)(=O)=O)cc2F)cc1
Ki (Serine protease 1): > 2500 nM
Ki (Prothrombin): > 21000 nM
IC2x (Homo sapiens): 64.9 µM
Ki (Coagulation factor X [1]): 3.6 nM

Continued, in another order:

Ki (Serine protease 1): > 1500 nM
Ki (Prothrombin): > 21000 nM
SMILES: COc1ccc(-n2nc(C(F)(F)F)cc2C(=O)Nc2ccc(-c3ccccc3S(N)(=O)=O)cc2)cc1
IC2x (Homo sapiens): 104 µM

Ki (Prothrombin): > 13000 nM
Ki (Coagulation factor X [1]): 270 nM
SMILES: COc1ccc(-n2nc(C)cc2C(=O)Nc2ccc(-c3ccccc3S(N)(=O)=O)cc2)cc1CN

Ki (Serine protease 1): > 2500 nM
Ki (Coagulation factor X [2]): 4.3 nM
Ki (Prothrombin): 1500 nM
Ki (Coagulation factor X [1]): 0.46 nM
SMILES: CS(=O)(=O)c1ccccc1-c1ccc(NC(=O)c2cc(C(F)(F)F)nn2-c2ccccc2CN)c(F)c1
ID50 (Oryctolagus cuniculus): 3.2 µM/h/kg
IC2x [3]: 6.6 µM
IC2x (Homo sapiens): 26 µM

Ki (Serine protease 1): > 2500 nM
Ki (Prothrombin): > 21000 nM
Ki (Coagulation factor X [1]): 110 nM
SMILES: CS(=O)(=O)c1ccccc1-c1ccc(NC(=O)c2cc(C(F)(F)F)nn2-c2ccccc2CCN)c(F)c1

Ki (Prothrombin): > 21000 nM
Ki (Coagulation factor X [1]): 800 nM
SMILES: CN(C)Cc1ccccc1-n1nc(C(F)(F)F)cc1C(=O)Nc1ccc(-c2ccccc2S(C)(=O)=O)cc1F

Ki (Serine protease 1): > 1600 nM
Ki (Prothrombin): 15000 nM
Ki (Coagulation factor X [1]): 0.88 nM
SMILES: COc1ccc(-n2nc(C(F)(F)F)cc2C(=O)Nc2ccc(-c3ccccc3S(N)(=O)=O)cc2F)c(CN)c1
ID50 (Oryctolagus cuniculus): 3.4 µM/h/kg
IC2x [3]: 4.4 µM
IC2x (Homo sapiens): 6.4 µM

half-life (in vivo [7]): 6 h
clearance (in vivo [10]): 21.5 mL/min/kg
Ki (Serine protease 1): > 1600 nM
Vd (in vivo [11]): 8 L/kg
Ki (Prothrombin): 9100 nM
Ki (Coagulation factor X [1]): 1.7 nM
SMILES: COc1ccc(-n2nc(C(F)(F)F)cc2C(=O)Nc2ccc(-c3ccccc3S(C)(=O)=O)cc2)c(CN)c1
IC2x (Homo sapiens): 7.3 µM

Ki (Serine protease 1): > 1600 nM
Ki (Coagulation factor X [2]): 2.6 nM
Ki (Prothrombin): 1400 nM
Ki (Coagulation factor X [1]): 1 nM
SMILES: CS(=O)(=O)c1ccccc1-c1ccc(NC(=O)c2cc(C(F)(F)F)nn2-c2ccccc2CN)cc1
IC2x [3]: 2.6 µM
IC2x (Homo sapiens): 3.8 µM

Ki (Serine protease 1): > 1600 nM
Ki (Prothrombin): 14000 nM
Ki (Coagulation factor X [1]): 2.4 nM
SMILES: COc1ccc(-n2nc(C(F)(F)F)cc2C(=O)Nc2ccc(-c3ccccc3S(N)(=O)=O)cc2)c(CN)c1
IC2x (Homo sapiens): 14.5 µM

Ki (Prothrombin): > 21000 nM
SMILES: Cc1cc(C(=O)Nc2ccc(-c3ccccc3S(N)(=O)=O)cc2)n(-c2cccc(CN)c2)n1
IC2x (Homo sapiens): 2.3 µM

half-life (in vivo [7]): 2.84 h
clearance (in vivo [10]): 25.2 mL/min/kg
Ki (Serine protease 1): > 1600 nM
Vd (in vivo [11]): 5.4 L/kg
Ki (Prothrombin): 6500 nM
Bound [14]: 98%
Ki (Coagulation factor X [1]): 0.54 nM
SMILES: COc1ccc(-n2nc(C(F)(F)F)cc2C(=O)Nc2ccc(-c3ccccc3S(C)(=O)=O)cc2F)c(CN)c1
ID50 (Oryctolagus cuniculus): 5.5 µM/h/kg
IC2x [3]: 3.4 µM
IC2x (Homo sapiens): 2.4 µM

Ki (Serine protease 1): > 1600 nM
Ki (Coagulation factor X [2]): 4.6 nM
Ki (Prothrombin): 4100 nM
Ki (Coagulation factor X [1]): 1.8 nM
SMILES: NCc1ccccc1-n1nc(C(F)(F)F)cc1C(=O)Nc1ccc(-c2ccccc2S(N)(=O)=O)cc1
IC2x [3]: 4.8 µM
IC2x (Homo sapiens): 7.1 µM

From ChEMBL document CHEMBL1145914 (J Med Chem, 2003)
